This excerpt belongs to a sample that is enriched for hits.
GSK3beta inhib: blocks human GSK3beta kinase activity; P49841; GST-GSK3beta kinase, ADP-Glo luminescence, 60 min; stronger effect = lower value; activity score (negative = inhibition), % at 10 µM; actives 0.038% (n = 300,000);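 active = more than half of replicate wells score below -50%, meaning over 50% inhibition versus plate controls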;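 note: 0% = median DMSO wells and -100% = median GW8510 positive control wells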
Target sequence (P49841 whole entry, looked up): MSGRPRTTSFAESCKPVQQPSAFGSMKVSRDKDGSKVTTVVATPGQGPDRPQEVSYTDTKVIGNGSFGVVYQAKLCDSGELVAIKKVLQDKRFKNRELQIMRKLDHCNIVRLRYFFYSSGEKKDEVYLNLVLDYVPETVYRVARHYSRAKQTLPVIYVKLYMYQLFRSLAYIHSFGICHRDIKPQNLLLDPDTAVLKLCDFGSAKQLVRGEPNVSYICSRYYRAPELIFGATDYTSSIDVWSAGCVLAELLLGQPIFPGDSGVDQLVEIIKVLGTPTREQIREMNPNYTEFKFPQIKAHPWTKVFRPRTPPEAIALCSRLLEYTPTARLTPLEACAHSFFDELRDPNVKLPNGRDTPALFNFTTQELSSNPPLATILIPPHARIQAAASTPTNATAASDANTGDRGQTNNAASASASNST
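test system = GST-tagged human GSK3beta kinase, cell-free | reagent = 25 µM ATP with peptide substrate | dosing = one dose of 10 µM per compound | schedule = 60 min reaction, RT | detection = luminescent ADP-Glo measurement of ADP formed | control set = DMSO neutral wells and GW8510 at 20 µM as positive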
STK33 kinase inh: inhibitors of human STK33 kinase | purified STK33, MBP phosphorylation, ADP-Glo luminescence | AID 2661 | inhibition, % at 10 µM | actives 0.073% (n = 320,000);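 active = inhibition at or above 25%, using the most active replicate where run in duplicate; inactive = inhibition below 25%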
GSK3 alpha inh: inhibitors of human GSK-3 alpha kinase. inhibition, % at 10 µM. actives 0.1% (n = 320,000). P49840. ADP-Glo luminescence, 60 min;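 active = more than half of replicates show inhibition above 20%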;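 note: GST-tagged GSK-3 alpha with peptide substrate and 25 µM ATP; 0% = DMSO neutral wells and 100% = GW8510 positive control wells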
CDK5 p35 inh: CDK5/p35 (human) kinase inhibition. Recombinant CDK5/p35, ADP-Glo luminescence, 60 min. actives 0.01% (n = 330,000). Q00535+Q15078. inhibition, % at 10 µM;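 active = highest replicate inhibition of at least 50% and at least 75% of replicates reaching 50%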;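 note: plate controls were DMSO neutral control for no effect and GW8510 at 10 µM for full effect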
DYRK1A inh: blocks rat Dyrk1A kinase activity; AID 504441; actives 0.43% (n = 310,000); inhibition, % at 12.5 µM; ADP-Glo luminescence, NFATc1 peptide; Q63470; in the data active = inhibition above about 50%;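 note: plate controls were vehicle with enzyme for no effect and no enzyme for full effect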
Numbers without * were called inactive; x = not tested or not shown.

SMILES	GSK3beta inhib	STK33 kinase inh	GSK3 alpha inh	CDK5 p35 inh	DYRK1A inh
CN(C)c1cc2c(c(N(C)C)c1)C(=O)c1ccccc1C2=O	0	40*	1	-3	6
Nc1[nH]nc2nc(-c3ccccc3)[nH]c(=O)c12	3	2	9	1	-4
CN1CCC(N(C)C(=O)c2ccc(Cl)c(S(=O)(=O)N3CCCCC3)c2)CC1	x	x	x	-2	-5
Cc1ccc(C)c(NC(=O)C2CCCN2S(=O)(=O)c2ccc3c(c2)n(C)c(=O)c(=O)n3C)c1 (stereo not drawn)	6	-3	-1	0	2
Cc1nc2c(nnn2Cc2ccccc2)c(=O)[nH]1	0	0	6	-1	5
CC(C)(O)[C@H](O)COc1c2ccoc2cc2oc(=O)ccc12	1	0	2	0	48
COc1cccc(-c2onc3ccc(C(=O)/C=C/N(C)C)cc23)c1	1	54*	16	1	10
CCOC(=O)c1cnc2ccc(Cl)cc2c1N1CCN(C)CC1	-42	4	64*	3	35
c1ccc(Nc2ccnc(Nc3ccccc3)n2)cc1	0	36*	14	4	38
CCOC(=O)Cc1nnc(Nc2ccc(C)cc2C)c2ccccc12	-3	-1	0	2	x
O=C(CSc1nnc(SCc2ccccc2)s1)N/N=C/c1ccc(C(=O)O)cc1	-16	-1	53*	2	2
Cc1cc(-c2ccc(N=Nc3c(S(=O)(=O)O)cc4cc(S(=O)(=O)O)cc(N)c4c3O)c(C)c2)ccc1N=Nc1c(S(=O)(=O)O)cc2cc(S(=O)(=O)O)cc(N)c2c1O	x	66*	32	x	x
Cc1cccc(/C(N)=N/OC(=O)c2ccc3c(c2)OCO3)c1	-25	32*	35	23	23
CCCn1nc(NC(=O)C(C)(C)C)c2cc3cc(OC)ccc3nc21	-42	1	66*	10	32
Clc1ccccc1CSc1nnc(-c2ccncc2)o1	1	0	54*	1	30
COc1ccc(C(=O)O/N=C(\C)c2ccccc2)cc1	-28	29*	25	37	37
Clc1cccc(-c2csc(Nc3cccnc3)n2)c1	0	-1	0	1	-4
O=C1NC(=O)c2c(NC(=O)C3CCCO3)cccc21 (stereo not drawn)	-3	1	8	7	x
N#CC(C#N)=Cc1c[nH]c(=O)c(C#N)c1Nc1ccccc1	-25	-2	74*	x	x
Cc1ccc(SCCC(=O)Nc2cccc(N(C)S(C)(=O)=O)c2)cc1	3	1	3	2	-4
CCCCOC(=O)C1=C(C)Nc2ncnn2C1c1cccc(OC)c1OC (stereo not drawn)	-4	0	85*	2	2
CC(=O)Nc1cccc2c1C(=O)NC2=O	2	1	72*	1	22
COc1cccc(C2C3=C(CC(C)(C)CC3=O)Nc3n[nH]c(C)c32)c1 (stereo not drawn)	-86*	-1	78*	7	7
Cc1nc2ccccc2n2c(-c3ccccc3)c3c(=O)n(C)c(=O)n(C)c3c12	0	-2	59*	0	-1
CSc1ccc(-c2nc(O)c3cnccn23)cc1	-1	1	9	-1	2
SMILES	GSK3beta inhib	STK33 kinase inh	GSK3 alpha inh	CDK5 p35 inh	DYRK1A inh
CCN(CC)c1ccc(/C=C2/C(=O)c3ccc(C(=O)O)cc3C2=O)cc1	x	78*	23	6	4
CC(=O)Oc1ccc2occ(C(=O)c3cccs3)c2c1	-17	0	43	-3	10
CCCc1cc(-c2[nH]ncc2-c2ccc3c(c2)OCCCO3)c(O)cc1O	-3	2	2	-5	58*
COc1ccc(CNC(=O)CNS(=O)(=O)c2cccs2)cc1	4	-1	-3	0	-1
c1ccc2c(c1)CCN(c1ncnc3nc[nH]c13)C2	2	2	21	-1	-3
CCOc1ccc(Cc2n[nH]c(=S)n2Cc2ccccc2)cc1	2	0	0	1	-20
O=C(CN1C(=O)CCC1=O)Nc1cccc2c1C(=O)NC2=O	-80*	-1	98*	3	2
CN(C)Cc1c(C(=O)N/N=C/c2ccncc2)nnn1-c1nonc1N	-29	0	64*	1	12
c1nc(N2CCCCCC2)c2[nH]cnc2n1	-2	10	28	4	11
Fc1ccccc1CSc1nnc(-c2ccccc2)o1	-2	0	3	-1	4
Cc1cc(C)n(CCC(=O)N=Nc2c(O)[nH]c3ccc(Br)cc23)n1	-16	0	73*	1	-3
